Test results from ChEMBL document CHEMBL1150617, “New and biologically active imidazole alkaloids from two sponges of the genus Leucetta” (2002).
In brackets after ≈: the same amount, converted by molar mass. Activity calls are given as the source filed them. The calls are words filed in the database; no cut-off is given here.

Assays:
[1] = test system: [Chlorella] fusca; assay: Antialgal activity against 'Chlorella' fusca at 50 ug; format: functional, organism-based; conditions: Scenedesmus fuscus
Outline: (§1)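 Agar diffusion assay against bacteria (Bacillus megaterium, Escherichia coli), fungi (Microbotryum violaceum, Eurotium repens, Mycotypha microsporum) and the green microalga Chlorella fusca.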

[2] = test system: Mycotypha microspora; assay: Antifungal activity against Mycotypha microspora at 50 ug; format: functional, organism-based; outline: as §1
[3] = test system: Priestia megaterium; assay: Antibacterial activity against Bacillus megaterium at 50 ug; format: functional, organism-based; outline: as §1
[4] = test system: Aspergillus pseudoglaucus; assay: Antifungal activity against Eurotium repens at 50 ug; format: functional, organism-based; outline: as §1
[5] = Cytotoxicity against human HM02 cells; format: functional
Outline: (§2)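 Cytotoxicity run to NCI standards on the human tumour lines HM02 (stomach carcinoma), HepG2 (liver carcinoma) and Huh7 (liver carcinoma with mutated p53).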

[6] = test system: HepG2; assay: Cytotoxicity against human HepG2 cells; format: functional; outline: as §2
[7] = test system: Microbotryum violaceum; assay: Antifungal activity against Microbotryum violaceum at 50 ug; format: functional, organism-based; outline: as §1
[8] = test system: Huh-7; assay: Cytotoxicity against human HuH7 cells; format: functional; outline: as §2
[9] = test system: Escherichia coli; assay: Antibacterial activity against Escherichia coli at 50 ug; format: functional, organism-based; outline: as §1

SMILES | Activity [1] | Activity [2] | Activity [3] | Activity [4] | GI50 [5] | GI50 [6] | Activity [7] | GI50 [8] | Activity [9]
COc1ccc(Cn2cc(Cc3ccc(OC)c(OC)c3)nc2N)cc1 [ISONAAMINE C] | inactive | inactive | inactive | inactive | 5.3 µg/mL (≈ 15 µM) | 2.2 µg/mL (≈ 6.22 µM) | inactive | 2.1 µg/mL (≈ 5.94 µM) | inactive
COc1ccc(Cc2cn(Cc3ccc(O)cc3)c(=N)n2C)cc1 | inactive | inactive | inactive | inactive |  |  | inactive |  | inactive
COc1ccc(Cc2[nH]c(=N)n(C)c2Cc2cc(O)c(OC)c(O)c2)cc1 | inactive | inactive | inactive | inactive |  |  | inactive |  | inactive
COc1ccc(Cc2[nH]c(=N)n(C)c2Cc2ccc(O)cc2)cc1 | inactive | inactive | inactive | inactive |  |  | inactive |  | inactive
COc1ccc(Cn2cc(Cc3ccc(OC)c(OC)c3)nc2/N=C2/NC(=O)N(C)C2=O)cc1 [ISONAAMIDINE E] | inactive | inactive | inactive | inactive | 7 µg/mL (≈ 15.1 µM) | 7 µg/mL (≈ 15.1 µM) | inactive | 1.3 µg/mL (≈ 2.8 µM) | inactive
